From ChEMBL document CHEMBL4513216, “Probing the Open Global Health Chemical Diversity Library for Multistage-Active Starting Points for Next-Generation Antimalarials” (ACS Infect Dis, 2020)

Experiment: Toxicity liver stage against HepG2, at 10uM
Assay type: cell-based
Parameters: test concentration 10 uM, cell line HepG2-A16-CD81EGFP
Settings: human, HepG2-A16-CD81EGFP cells; read-out: INHIBITION
Summary of the method: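 Uninfected HepG2-A16-CD81EGFP cells, 3 × 10^3 per well, 1536-well, plated on prespotted compound at 10 μM final, parasite-free screening media added to match infected plates; puromycin 10 μM positive, DMSO 0.5% negative; run in parallel with 48 h PbLuc assay at 37 °C, 5% CO2; viability by CellTiter-Glo luminescence, normalized to controls.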
With COCCNc1c(-c2ccc(Cl)cc2)c(=O)c1=O the cytotoxicity at 10 µM was -1.99%. In the case of Cc1c(C2CC(=O)Nc3c2cnn3C(C)C)cnn1C (stereo unspecified), the cytotoxicity at 10 µM is reported as -6.72%. With Cc1cc(C(=O)N2CCN(c3nc4c(C)cccc4s3)CC2)no1 the cytotoxicity at 10 µM was 12.1%. CCC(CC)CN1CCN(CC(=O)Nc2cccc3nsnc23)CC1 showed a cytotoxicity at 10 µM of 6.16%. Compound CNC(=O)c1sc2ccccc2c1CC1CCCN1Cc1cnc(C)s1 (stereo unspecified) has a cytotoxicity at 10 µM of 2.59%. Cc1ccn(Cc2nc(CC(C)C)no2)c(=O)c1 showed a cytotoxicity at 10 µM of 6.21%. With CCNC(=O)c1ccc(NC2CCOC3(CCCC3)C2)nn1 (stereo unspecified) the cytotoxicity at 10 µM was -5%. With Cc1cnc(C(NC(=O)NCc2nc(C3CC3)no2)C2CC2)s1 (stereo unspecified) the cytotoxicity at 10 µM was 4.34%. CN(CCC#N)C(=O)CN1CCCN(Cc2noc(C3CC3)n2)CC1 gave a cytotoxicity at 10 µM of 6.39%. Compound CCNC(=O)NCc1ccc(CN2CCCC(C)C2)cc1 (stereo unspecified) has a cytotoxicity at 10 µM of -5.03%. For CC(SCC(=O)NC(N)=O)c1ccccc1F (stereo unspecified), the cytotoxicity at 10 µM was 2.96%. Compound COCCn1cc(C(=O)N2CCCC2c2ccccc2C)ccc1=O (stereo unspecified) has a cytotoxicity at 10 µM of 7.69%. With Cc1[nH]ncc1CCCNC(=O)Nc1ccccc1 the cytotoxicity at 10 µM was -2.2%. For Cc1cc(N2CCN(C(=O)c3cc(Cl)c[nH]3)CC2)nc(C(C)C)n1, the cytotoxicity at 10 µM was 3.49%. In the case of COc1ccc(C(C)N2CCC(C(=O)N(C)C)CC2)cc1Cl (stereo unspecified), the cytotoxicity at 10 µM is reported as -52.5%. For COCCC(=O)N1C[C@H]2CCC[C@@]2(COC)C1, the cytotoxicity at 10 µM was 6.75%. With CC(C)N(C)Cc1nnc2n1CCCN(c1cnccn1)C2 the cytotoxicity at 10 µM was 0.0861%. With O=C(CC1CC1)N1C[C@H]2CCN[C@H]2C1 the cytotoxicity at 10 µM was 5.75%. Compound CS(=O)(=O)NCc1cc(-c2cc(F)cc(F)c2)nc(N2CC[C@H](O)C2)n1 has a cytotoxicity at 10 µM of -9.58%. For Cc1ncoc1C(=O)N1CCOC(CC2CCCCC2)C1 (stereo unspecified), the cytotoxicity at 10 µM was -1.33%. CCC(CC)CN(C)Cc1nc(-c2ccccc2NS(C)(=O)=O)oc1C showed a cytotoxicity at 10 µM of -7.69%. CCOc1ccc(-c2c(-c3ccccc3)ncn2C2CCNC2)cn1 (stereo unspecified) gave a cytotoxicity at 10 µM of -51.9%. For CN1CC2(CCN(c3nc(N)nc4c3CCNC4)CC2)OC1=O, the cytotoxicity at 10 µM was -5.66%. In the case of C[C@@H]1CN(c2ccc(C#N)cn2)CC[C@@]1(O)C1CCOCC1, the cytotoxicity at 10 µM is reported as -1.5%. CC(=O)c1ccccc1-c1nc(CC2CCN(C)CC2)no1 gave a cytotoxicity at 10 µM of -17.5%. Work on CNc1ncc(CN(C)c2nc(C3CCCC3)nc3c2cnn3C)cn1 yielded a cytotoxicity at 10 µM of 24.1%. Work on COCCCC1(CO)CCCN(C(=O)c2cnc(C3CC3)nc2)C1 (stereo unspecified) yielded a cytotoxicity at 10 µM of -39.7%. O=C1CCC(=O)N1c1nn(Cc2c(F)cccc2Cl)cc1Cl showed a cytotoxicity at 10 µM of -11.3%. For CC(=O)N(C)CCCc1cc(-c2ccccc2)no1, the cytotoxicity at 10 µM was -7.16%. In the case of CC(NC(=O)NCCCn1cncn1)c1ccc(C#N)cc1 (stereo unspecified), the cytotoxicity at 10 µM is reported as -2.6%. Work on CC(C)c1ncc2c(n1)CN(Cc1nnc(Cc3ccccc3)o1)CC2 yielded a cytotoxicity at 10 µM of -12.6%. COC(=O)NCC(=O)NCc1nn(-c2ccccc2)c2c1CCC2 gave a cytotoxicity at 10 µM of -7.72%. Cc1csc(N2CCN(C(=O)C3(C#N)CCCCC3)CC2)n1 showed a cytotoxicity at 10 µM of -8.45%. In the case of CCC(C)(C)NC(=O)Cn1nc(C)nc1-c1cccc(C)c1, the cytotoxicity at 10 µM is reported as -8.44%. With CC(C)Cc1cc(NC(=O)c2ccc[nH]2)n(C)n1 the cytotoxicity at 10 µM was -6.56%. Work on Cc1cc(C)n(CC2CCCN2CCCS(N)(=O)=O)n1 (stereo unspecified) yielded a cytotoxicity at 10 µM of -4.1%. Work on CN1CCN(c2cc(CNC(=O)c3ccc(=O)[nH]n3)ccn2)CC1 yielded a cytotoxicity at 10 µM of -15%. In the case of Cc1ccccc1-c1cc(C(=O)N2CCn3c(C)nnc3C2)[nH]n1, the cytotoxicity at 10 µM is reported as -5.82%. With CCOc1ccccc1C(CC(=O)Nc1ccc(C)cn1)NC(C)=O (stereo unspecified) the cytotoxicity at 10 µM was -10.7%. Compound Cn1cc(C2CCCN2C(=O)CCCOCc2ccccc2)cn1 (stereo unspecified) has a cytotoxicity at 10 µM of -10.2%. CC(C)N(CC(N)=O)Cc1csc(Cc2ccccc2)n1 gave a cytotoxicity at 10 µM of -2.32%. Cn1cnc2c1CCN(CCCOc1ccc(C#N)cc1)C2 gave a cytotoxicity at 10 µM of -12.4%. With CCN1CCC(NC(=O)CN2CCc3c(nc(C4CC4)n3C)C2)CC1 the cytotoxicity at 10 µM was -10.2%. With c1coc(CN2C[C@@H]3CN(Cc4ccoc4)CCO[C@@H]3C2)c1 the cytotoxicity at 10 µM was -3.87%. Compound Cn1cccc1CN1CCC2(CC1)CC(Oc1cccnc1)C2 has a cytotoxicity at 10 µM of 13.4%. Compound COc1cccc(CCN2C[C@H]3CCNCC[C@H]3S2(=O)=O)c1 has a cytotoxicity at 10 µM of -8.35%.
